We go through 7 molecules from ChEMBL document CHEMBL3352816, “Synthesis and antiproliferative activity of imidazo[2,1-b][1,3,4]thiadiazole derivatives” (Bioorg Med Chem Lett, 2014).

The nature of assay [1]: Growth inhibition of human NSCLC cells. In kind it is functional.
Assay [2] in a line: Growth inhibition of human Leukemia cells. In kind it is functional. The following applies: for GI50 / TGI: Leukemia cell.
Assay [3] is described as follows: Growth inhibition of human Colon cancer cells. The assay is classed as functional. The following applies: Cancer cell lines; for CC50: read-out: LC50 (the source's name).
Assay [4] in a line: Growth inhibition of human CNS cancer cells. In kind it is functional. To be noted: Cancer cell lines.
The nature of assay [5]: Growth inhibition of human Melanoma cells. In kind it is functional. To be noted: Melanoma cell.
Assay [6] in a line: Growth inhibition of human Ovarian cancer cells. In kind it is functional. The following applies: Cancer cell lines.
The nature of assay [7]: Growth inhibition of human Renal cancer cells. In kind it is functional. To be noted: Cancer cell lines.
A short description of assay [8]: Growth inhibition of human Prostate cancer cells. In kind it is functional. The following applies: Cancer cell lines.
Assay [9] can be described thus: Growth inhibition of human Breast cancer cells. In kind it is functional. The following applies: Cancer cell lines.
In assay [10] the test system is REH. Briefly: Cytotoxicity against human REH cells assessed as reduction in cell viability at 10 to 250 uM after 24 to 72 hrs by trypan blue exclusion assay. The assay is classed as functional, cell-based. In outline:
(§1)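 Reh, K562 and Nalm6 leukemic cells were treated with 10, 50, 100 and 250 µM or with 0.1, 0.5, 1, 5 and 10 µM (compounds dissolved in DMSO). Viability was scored by trypan blue after 24, 48 and 72 h. DMSO-treated cells served as vehicle control.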

For assay [11], the system named is K562. Briefly: Cytotoxicity against human K562 cells assessed as reduction in cell viability at 10 to 250 uM after 24 to 72 hrs by trypan blue exclusion assay. The assay is classed as functional, cell-based. In a few lines: as §1
In assay [12] the test system is NALM-6. The assay is described as follows: Cytotoxicity against human NALM6 cells assessed as reduction in cell viability at 10 to 250 uM after 24 to 72 hrs by trypan blue exclusion assay. The assay is classed as functional, cell-based. In a few lines:
as §1

Assay [13] deals with REH. Briefly: Cytotoxicity against human REH cells assessed as reduction in cell viability at 100 to 250 uM after 48 to 72 hrs by MTT assay. In kind it is functional, cell-based. In outline: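 MTT viability read-out in leukemic cells treated with 10, 50, 100 and 250 µM or with 0.1, 0.5, 1, 5 and 10 µM. Cells harvested after 48 and 72 h. Compounds dissolved in DMSO.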

Molecules are shown by their SMILES. Activity calls are given as the source filed them. The calls are words filed in the database; no cut-off is given here.

Consider `N#CSc1c(-c2ccccc2)nc2sc(Cc3ccccc3)nn12`, for which the GI50 – broadly, the concentration at which growth is held to half of that of the control – in assay [1] was determined as 6 µM; in assay [2], 13.5 µM; in [3], 11.2 µM; in assay [4], 4.4 µM; in [5], 20.9 µM; in assay [6] it was 9.8 µM. In addition, the concentration for 50% growth inhibition (GI50) stood at 15.1 µM in [7], 15.5 µM in [8] and 7.4 µM in assay [9]. This molecule came in with an LC50 (concentration killing 50% of cells) in assay [1] of 97.7 µM. Further, the TGI – broadly, the concentration at which net growth stops – amounted to 75.9 µM in [1]; 57.5 µM in assay [2]; 91.2 µM in assay [3]; 77.6 µM in [4]; 85.1 µM in assay [5]; 79.4 µM in assay [6]. Further, the TGI turned out to be 70.8 µM in assay [7], 40.7 µM in assay [8] and 75.9 µM in [9]. Moreover, the LC50 (commonly the concentration that kills 50% of the test population) in assay [6] amounted to 97.7 µM; in assay [7], 95.5 µM.

With `CO[C@H]1/C=C/O[C@@]2(C)Oc3c(C)c(O)c4c(O)c(cc(O)c4c3C2=O)NC(=O)/C(C)=C\C=C\[C@H](C)[C@H](O)[C@@H](C)[C@@H](O)[C@@H](C)[C@H](OC(C)=O)[C@@H]1C` [RIFAMYCIN], the GI50 in assay [1] was determined as 14.5 µM; in [2] it was 3.2 µM; in assay [3], 10 µM; in assay [4], 21.4 µM; in [5] it was 15.5 µM; in [6], 18.6 µM. Also, the GI50 in assay [7] worked out at 15.9 µM; in assay [8], 10 µM; in [9], 16.6 µM.

Turning to `Clc1ccc(-c2cn3nc(Cc4ccccc4)sc3n2)cc1`, the GI50 in assay [1] was 7.6 µM; in assay [2] it was 2.1 µM; in assay [3], 2.2 µM; in assay [4] it was 5 µM; in [5], 3.7 µM; in assay [6], 4.6 µM. For the same molecule, the GI50 in [7] amounted to 2.6 µM; in [8], 2.9 µM; in [9] it was 4 µM. Besides, the LC50 (concentration killing 50% of cells) in assay [1] turned out to be 57.5 µM. Also, the TGI in assay [1] came out at 20.9 µM; in [2] it was 23.4 µM; in assay [3], 5.3 µM; in assay [4] it was 13.8 µM; in [5], 8.9 µM; in [6], 10.5 µM. The results for the TGI in assay [7], in assay [8] and in [9] were 5.9 µM, 8.1 µM and 12 µM, respectively. Besides, the LC50 (concentration causing 50% net cell kill) in assay [2] is 95.5 µM. The CC50 in [3] was 14.1 µM; in assay [8] (read-out: LC50 (the source's name)), 23.4 µM. Moreover, the LC50 in assay [4] is 34.7 µM; in assay [5], 21.9 µM; in assay [6], 30.9 µM; in [7], 15.1 µM; in assay [9], 49 µM. Besides, the outcome in assay [10], in [11], in assay [12] and in assay [13] was Active.

As for `O=Cc1c(-c2ccc(F)cc2)nc2sc(CCC3CCCCC3)nn12`, the GI50 in assay [1] turned out to be 13.2 µM; in assay [2], 10.2 µM; in [3], 5.9 µM; in assay [4] it was 7.1 µM; in [5], 21.9 µM; in assay [6] it was 12.3 µM. The GI50 was found to be 14.1 µM in assay [7], 7.4 µM in assay [8] and 11.8 µM in [9]. Moreover, the concentration for total growth inhibition (TGI) in [1] worked out at 75.9 µM; in assay [2], 70.8 µM; in assay [3], 63.1 µM; in assay [4], 67.6 µM; in [5], 87.1 µM; in [6], 97.7 µM. Moreover, the TGI came out at 93.3 µM in assay [7] and 61.7 µM in [9].

For `O=Cc1c(-c2ccc([N+](=O)[O-])cc2)nc2sc(Cc3ccccc3)nn12`, the GI50 was 2.9 µM in [1]; 5.9 µM in assay [2]; 3.1 µM in assay [3]; 2.9 µM in assay [4]; 3.7 µM in assay [5]; 4.1 µM in [6]. Moreover, the GI50 in [7] was 3.7 µM; in [8] it was 3 µM; in [9], 2.8 µM. The molecule further showed an LC50 (concentration killing 50% of cells) in assay [1] of 95.5 µM. In addition, the TGI in assay [1] is 45.7 µM; in [2], 26.3 µM; in [3] it was 31.6 µM; in [4], 26.9 µM; in assay [5], 42.7 µM; in assay [6], 39.8 µM. Also, the figures for the TGI in assay [7], in assay [8] and in assay [9] were 58.9 µM, 50.1 µM and 26.3 µM, respectively. Further, the LC50 (concentration causing 50% net cell kill) in assay [2] amounted to 69.2 µM. Besides, the CC50 in [3] turned out to be 85.1 µM. Moreover, the LC50 in assay [4] and in assay [9] was 83.2 µM throughout.

As to `O=[N+]([O-])c1ccc(-c2nc3sc(Cc4ccccc4)nn3c2Br)cc1`, the GI50 worked out at 12.6 µM in assay [1]; 69.2 µM in assay [2]; 52.5 µM in assay [3]; 3.4 µM in assay [4]; 40.7 µM in assay [5]; 6.3 µM in assay [6]. The GI50 in assay [7] came out at 3.7 µM; in assay [8], 42.7 µM; in [9], 17.4 µM. Besides, the TGI in [1] is 56.2 µM; in assay [3], 83.2 µM; in assay [4] it was 47.9 µM; in [6], 83.2 µM; in assay [7] it was 64.6 µM; in [9], 79.4 µM.

With `COc1ccc(-c2nc3sc(Cc4ccccc4)nn3c2SC#N)cc1`, the GI50 came out at 4.6 µM in assay [1]; 3.6 µM in [2]; 4.1 µM in assay [3]; 3.9 µM in [4]; 5.8 µM in assay [5]; 5.6 µM in assay [6]. The GI50 in assay [7] was determined as 7.9 µM; in assay [9], 4.8 µM. Moreover, the LC50 (concentration killing 50% of cells) in [1] was 83.2 µM. For the same molecule, the total growth inhibition concentration (TGI) in assay [1] stood at 52.5 µM; in [2], 72.4 µM; in assay [3], 61.7 µM; in [4] it was 55 µM; in assay [5], 77.6 µM; in [6], 56.2 µM. Also, the TGI in assay [7] amounted to 70.8 µM; in assay [9], 60.3 µM. In [5], this molecule showed an LC50 of 89.1 µM.
